Results collected from several papers.
Each line is one published result; the experiments were not run side by side.
CTSB: Cathepsin B (CTSB, Homo sapiens, UniProt P07858)
STAT3: Signal transducer and activator of transcription 3 (STAT3, Homo sapiens, UniProt P40763)

`COC(=O)c1cc(N(C)C(=O)c2ccn3ncc(-c4ccc(C(=O)O)cc4)c3c2)ccc1Cl` gave an IC50 of 93.7 nM (Serine/threonine-protein kinase pim-1 (PIM1, Homo sapiens, UniProt P11309); enzyme activity; inhibitor).
`CC[C@H](C)[C@H](NC(=O)[C@H](CO)NC(=O)CNC(=O)[C@@H](NC(=O)[C@@H](NC(=O)[C@@H](NC(=O)CN)[C@@H](C)O)C(C)C)[C@@H](C)O)C(=O)N[C@@H](CC(C)C)C(=O)N[C@H](C(=O)N1CCC[C@H]1C(=O)N[C@H](C(=O)N[C@@H](CC(=O)O)C(=O)N[C@@H](Cc1ccc(O)cc1)C(=O)NCC(=O)N[C@H]1CSSC[C@@H](C(=O)N[C@@H](CO)C(=O)N[C@H](C(=O)N[C@@H](C)C(=O)N[C@@H](CCSC)C(=O)N[C@@H](Cc2ccc(O)cc2)C(=O)NCC(=O)NCC(=O)N[C@H](C(=O)N[C@H](C(=O)N[C@@H](CC(=O)O)C(=O)N2CCC[C@H]2C(=O)N[C@H](C(=O)N[C@@H](CCCNC(=N)N)C(=O)N[C@@H](Cc2ccccc2)C(=O)N2CCC[C@H]2C(=O)N[C@@H](CC(N)=O)C(=O)N[C@@H](C)C(=O)N[C@@H](Cc2c[nH]c3ccccc23)C(=O)N[C@@H](CCCNC(=N)N)C(=O)N[C@@H](CCC(=O)O)C(=O)N[C@@H](CC(C)C)C(=O)O)[C@@H](C)CC)[C@@H](C)CC)C(C)C)C(C)C)NC(=O)[C@H](CC(C)C)NC(=O)[C@H](Cc2ccccc2)NC(=O)[C@@H]2CCCN2C(=O)[C@H](CC(N)=O)NC(=O)[C@H](Cc2ccccc2)NC1=O)[C@@H](C)CC)[C@@H](C)O` has an IC50 of over 200000 nM (CTSB; enzyme activity; inhibitor).
`NC(=O)CC[C@H](NC(=O)[C@@H]1CC[C@@H]2CCN(C(=O)CCCCCC#Cc3cccc4c3CN(C3CCC(=O)NC3=O)C4=O)C[C@H](NC(=O)c3cc4cc(C(=O)P(=O)(O)O)ccc4[nH]3)C(=O)N21)C(=O)NC(c1ccccc1)c1ccccc1` (stereo partly shown) has a DC50 of 360 to 380 nM (STAT3; protein level; degrader; luciferase).
The IC50 of `CCC(C(=O)Nc1cc(NC2CCNC2)ccc1C)n1cc(Br)cc2nc(SCc3ccc(F)cc3)nc1-2` (stereo not shown) is reported as over 100000 nM (CTSB; enzyme activity; inhibitor).
With `CC(=O)N[C@H]1Cc2ccc(cc2)OC/C=C/C[C@@H](C(=O)N[C@@H](CCCNC(=N)N)C(=O)c2nc3ccccc3s2)NC(=O)[C@H](CC(C)C)NC1=O` the IC50 was 4.6 nM (Suppressor of tumorigenicity 14 protein (ST14, Homo sapiens, UniProt Q9Y5Y6); enzyme activity; inhibitor; fluorescence; with preincubation).
For `Cn1nccc1[C@]1(CNC(=O)c2ccc(F)c(F)c2-c2ccc(C(F)(F)F)cc2)NC(=O)NC1=O`, the IC50 was over 100000 nM (CTSB; enzyme activity; inhibitor).
The IC50 of `CNC(=O)c1ccc(-c2cnn3ccc(C(=O)N(C)c4ccc(Cl)c(C(=O)O)c4)cc23)cc1` is reported as over 30000 nM (ALK tyrosine kinase receptor (ALK, Homo sapiens, UniProt Q9UM73); enzyme activity; inhibitor).
`CCC(C(=O)Nc1cc(NC2CNC2)ccc1C)n1cccc2nc(SCc3ccc(F)cc3)nc1-2` (stereo not shown) has an IC50 of over 100000 nM (CTSB; enzyme activity; inhibitor).
For `NC(=O)CC[C@H](NC(=O)[C@@H]1CC[C@@H]2CCN(C(=O)CCCCCC#Cc3cccc4c3CN(C3CCC(=O)NC3=O)C4=O)C[C@H](NC(=O)c3cc4cc(C(F)(F)P(=O)(O)O)ccc4[nH]3)C(=O)N21)C(=O)NC(c1ccccc1)c1ccccc1` (stereo partly shown), the DC50 was 360 to 380 nM (STAT3; protein level; degrader; luciferase).
For `CC(C)C[C@H](NC(=O)[C@H]1O[C@@H]1C(=O)O)C(=O)NCCCCN=C(N)N`, the IC50 was 5.2 nM (CTSB; enzyme activity; inhibitor).
